Test [1] deals with T1, Glucocorticoid receptor (Homo sapiens, UniProt P04150).
T1 sequence (P04150 whole entry): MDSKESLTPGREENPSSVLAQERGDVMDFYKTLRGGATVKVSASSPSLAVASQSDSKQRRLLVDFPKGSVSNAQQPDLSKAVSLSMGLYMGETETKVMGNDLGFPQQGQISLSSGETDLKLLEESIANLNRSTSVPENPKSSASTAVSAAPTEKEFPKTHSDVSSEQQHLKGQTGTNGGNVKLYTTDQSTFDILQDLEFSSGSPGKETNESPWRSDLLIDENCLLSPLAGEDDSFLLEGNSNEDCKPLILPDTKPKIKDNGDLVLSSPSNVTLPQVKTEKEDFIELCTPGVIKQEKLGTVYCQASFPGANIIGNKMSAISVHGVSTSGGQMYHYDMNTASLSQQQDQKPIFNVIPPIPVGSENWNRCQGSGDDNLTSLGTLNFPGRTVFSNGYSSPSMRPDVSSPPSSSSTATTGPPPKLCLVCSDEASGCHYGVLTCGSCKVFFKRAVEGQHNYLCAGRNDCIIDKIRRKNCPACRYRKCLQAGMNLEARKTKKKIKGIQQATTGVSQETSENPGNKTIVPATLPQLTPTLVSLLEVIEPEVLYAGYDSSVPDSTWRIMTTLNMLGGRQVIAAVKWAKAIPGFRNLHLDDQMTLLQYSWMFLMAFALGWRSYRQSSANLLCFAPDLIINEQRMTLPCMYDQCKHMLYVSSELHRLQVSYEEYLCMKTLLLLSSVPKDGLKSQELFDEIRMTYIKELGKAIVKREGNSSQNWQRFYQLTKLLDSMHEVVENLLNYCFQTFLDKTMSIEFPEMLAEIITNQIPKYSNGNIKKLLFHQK
The test can be described thus: Displacement of [3H]dexamethasone from human Glucocorticoid receptor (GR). In general terms: Loss of bound radioactivity is the signal in a displacement assay; it reports binding, not function.

Test [2] deals with T1, Glucocorticoid receptor. The test can be described thus: Effect on human Glucocorticoid receptor (GR) in a whole cell assay to measure functional cellular GR-antagonism (GRAF).
Test [3] deals with T2, Androgen receptor (Homo sapiens, UniProt P10275).
T2 sequence (P10275 whole entry): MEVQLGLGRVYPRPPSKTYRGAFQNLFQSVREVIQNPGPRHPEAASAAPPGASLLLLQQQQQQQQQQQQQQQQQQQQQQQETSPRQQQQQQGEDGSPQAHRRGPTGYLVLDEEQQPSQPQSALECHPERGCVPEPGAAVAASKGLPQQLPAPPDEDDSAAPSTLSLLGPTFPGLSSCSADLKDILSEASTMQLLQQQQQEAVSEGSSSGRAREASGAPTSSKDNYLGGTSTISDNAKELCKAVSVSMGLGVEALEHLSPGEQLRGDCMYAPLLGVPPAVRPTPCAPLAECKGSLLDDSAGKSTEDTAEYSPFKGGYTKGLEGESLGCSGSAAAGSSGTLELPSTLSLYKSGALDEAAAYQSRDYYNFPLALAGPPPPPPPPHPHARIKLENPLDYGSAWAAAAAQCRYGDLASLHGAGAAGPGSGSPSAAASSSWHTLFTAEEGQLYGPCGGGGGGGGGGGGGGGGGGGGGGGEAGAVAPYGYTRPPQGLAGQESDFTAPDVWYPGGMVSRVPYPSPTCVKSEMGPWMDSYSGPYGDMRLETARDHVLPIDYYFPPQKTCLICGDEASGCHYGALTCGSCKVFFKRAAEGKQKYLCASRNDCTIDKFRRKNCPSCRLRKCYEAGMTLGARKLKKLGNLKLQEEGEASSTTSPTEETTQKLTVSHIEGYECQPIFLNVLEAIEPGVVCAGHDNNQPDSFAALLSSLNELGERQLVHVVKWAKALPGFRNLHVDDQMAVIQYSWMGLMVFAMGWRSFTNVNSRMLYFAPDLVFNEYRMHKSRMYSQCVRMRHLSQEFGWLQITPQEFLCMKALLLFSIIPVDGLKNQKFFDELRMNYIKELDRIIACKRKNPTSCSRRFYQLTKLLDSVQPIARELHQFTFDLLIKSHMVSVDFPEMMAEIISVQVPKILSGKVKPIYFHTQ
Briefly: Displacement of [3H]mibolerone from human Androgen receptor.

Test [4] addresses T3, Mineralocorticoid receptor (Homo sapiens, UniProt P08235).
T3 sequence (P08235 whole entry): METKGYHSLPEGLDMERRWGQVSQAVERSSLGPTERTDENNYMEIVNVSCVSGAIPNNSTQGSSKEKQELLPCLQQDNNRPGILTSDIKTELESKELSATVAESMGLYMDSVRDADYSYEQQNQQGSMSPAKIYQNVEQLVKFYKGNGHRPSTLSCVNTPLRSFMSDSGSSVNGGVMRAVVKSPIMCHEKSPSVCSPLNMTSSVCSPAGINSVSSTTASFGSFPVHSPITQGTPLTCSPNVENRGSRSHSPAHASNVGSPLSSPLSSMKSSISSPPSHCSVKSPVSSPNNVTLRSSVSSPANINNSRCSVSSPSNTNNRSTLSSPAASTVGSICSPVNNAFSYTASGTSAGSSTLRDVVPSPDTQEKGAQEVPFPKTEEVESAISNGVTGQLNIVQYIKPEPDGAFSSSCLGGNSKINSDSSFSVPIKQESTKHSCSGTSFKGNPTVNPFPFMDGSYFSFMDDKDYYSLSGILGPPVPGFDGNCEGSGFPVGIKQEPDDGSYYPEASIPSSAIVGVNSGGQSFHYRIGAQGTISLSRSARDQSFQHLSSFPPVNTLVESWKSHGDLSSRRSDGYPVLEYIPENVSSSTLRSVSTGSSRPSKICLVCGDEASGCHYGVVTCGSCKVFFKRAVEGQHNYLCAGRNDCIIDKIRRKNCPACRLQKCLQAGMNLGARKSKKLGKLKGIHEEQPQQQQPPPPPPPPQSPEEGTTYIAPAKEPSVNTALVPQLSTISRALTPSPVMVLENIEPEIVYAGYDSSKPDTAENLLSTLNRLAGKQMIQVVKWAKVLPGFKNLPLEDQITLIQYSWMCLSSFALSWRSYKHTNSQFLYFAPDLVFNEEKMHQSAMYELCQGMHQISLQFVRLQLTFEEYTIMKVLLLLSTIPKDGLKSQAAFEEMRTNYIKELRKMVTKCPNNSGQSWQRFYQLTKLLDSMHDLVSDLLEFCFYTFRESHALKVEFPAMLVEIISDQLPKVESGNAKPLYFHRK
The test can be described thus: Displacement of [3H]aldosterone from human Mineralocorticoid receptor. In short, it runs like this:
(§1)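 Human steroid receptor (PR, MR, AR, ERα) binding measured by radioligand displacement, with IC50s determined in duplicate. Values without a range come from a single experiment, and values with a range are geometric means of repeat experiments.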

Test [5] addresses T4, Progesterone receptor (Homo sapiens, UniProt P06401).
T4 sequence (P06401 whole entry): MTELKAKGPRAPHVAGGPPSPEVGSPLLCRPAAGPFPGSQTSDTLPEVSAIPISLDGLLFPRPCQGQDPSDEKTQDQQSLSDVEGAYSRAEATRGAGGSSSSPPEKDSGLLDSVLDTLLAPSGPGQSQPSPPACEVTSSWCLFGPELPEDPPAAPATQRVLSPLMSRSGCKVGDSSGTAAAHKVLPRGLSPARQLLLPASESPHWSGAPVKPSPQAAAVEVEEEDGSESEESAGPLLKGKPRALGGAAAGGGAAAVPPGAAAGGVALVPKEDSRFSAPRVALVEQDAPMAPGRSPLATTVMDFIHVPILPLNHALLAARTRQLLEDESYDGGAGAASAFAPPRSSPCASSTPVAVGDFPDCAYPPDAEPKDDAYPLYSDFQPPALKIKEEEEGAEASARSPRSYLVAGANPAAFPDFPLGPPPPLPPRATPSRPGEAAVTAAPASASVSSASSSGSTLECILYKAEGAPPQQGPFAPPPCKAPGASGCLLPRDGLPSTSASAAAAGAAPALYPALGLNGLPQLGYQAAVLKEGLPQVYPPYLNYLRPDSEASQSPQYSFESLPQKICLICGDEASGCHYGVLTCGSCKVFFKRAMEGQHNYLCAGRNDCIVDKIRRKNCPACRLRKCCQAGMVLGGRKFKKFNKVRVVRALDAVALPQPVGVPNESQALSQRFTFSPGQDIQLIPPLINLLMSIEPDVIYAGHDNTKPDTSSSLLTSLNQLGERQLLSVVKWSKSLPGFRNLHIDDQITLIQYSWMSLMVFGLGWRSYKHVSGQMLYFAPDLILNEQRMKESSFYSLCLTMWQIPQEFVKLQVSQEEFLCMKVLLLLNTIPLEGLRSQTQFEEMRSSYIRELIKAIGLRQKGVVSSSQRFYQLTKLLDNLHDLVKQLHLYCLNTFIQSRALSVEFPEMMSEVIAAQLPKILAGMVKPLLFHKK
Briefly: Displacement of [3H]progesterone from human Progesterone receptor. The method, boiled down: as §1

Test [6] deals with T1, Glucocorticoid receptor. Briefly: Displacement of [3H]dexamethasone from human Glucocorticoid receptor (GR); Value ranges from 1428-1433 nM. The method, boiled down:
(§2)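 Binding to human GR; IC50 reported as the geometric mean of two experiments (three for some values), each run in duplicate, with the range of the experiments given.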

Test [7] has as its target T1, Glucocorticoid receptor. The test can be described thus: Displacement of [3H]dexamethasone from human Glucocorticoid receptor (GR); […].
In test [8] the target is T1, Glucocorticoid receptor. The test can be described thus: Displacement of [3H]dexamethasone from human Glucocorticoid receptor (GR); Value ranges from 159-161 nM. The method, boiled down:
as §2

The target of test [9] is T1, Glucocorticoid receptor. Briefly: Displacement of [3H]dexamethasone from human Glucocorticoid receptor (GR); Value ranges from 5-6 nM. The method, boiled down:
as §2

Test [10] has as its target T1, Glucocorticoid receptor. The test can be described thus: Displacement of [3H]dexamethasone from human Glucocorticoid receptor (GR); Value ranges from 3-4 nM. In short, it runs like this:
as §2

Test [11] addresses T5, Estrogen receptor (Homo sapiens, UniProt P03372).
T5 sequence (P03372 whole entry): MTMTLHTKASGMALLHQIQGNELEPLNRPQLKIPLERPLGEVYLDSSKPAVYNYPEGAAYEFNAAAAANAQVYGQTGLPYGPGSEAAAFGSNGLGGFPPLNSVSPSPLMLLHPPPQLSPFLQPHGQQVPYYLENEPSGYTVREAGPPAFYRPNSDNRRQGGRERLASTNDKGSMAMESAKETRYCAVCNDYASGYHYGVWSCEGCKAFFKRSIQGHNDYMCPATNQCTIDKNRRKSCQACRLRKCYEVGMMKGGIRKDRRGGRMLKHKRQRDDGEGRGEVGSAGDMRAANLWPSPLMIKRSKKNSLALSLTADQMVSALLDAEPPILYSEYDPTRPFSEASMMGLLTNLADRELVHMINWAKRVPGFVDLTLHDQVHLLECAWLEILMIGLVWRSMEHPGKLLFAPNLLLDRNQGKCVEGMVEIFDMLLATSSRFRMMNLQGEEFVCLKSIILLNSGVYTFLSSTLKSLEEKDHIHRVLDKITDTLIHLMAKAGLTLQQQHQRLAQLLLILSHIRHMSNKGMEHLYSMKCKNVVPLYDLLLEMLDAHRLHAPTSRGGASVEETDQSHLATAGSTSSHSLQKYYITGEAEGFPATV
Briefly: Displacement of [3H]estradiol from human estrogen receptor alpha. In short, it runs like this:
as §1

Test [12] deals with T1, Glucocorticoid receptor. The test can be described thus: Displacement of [3H]dexamethasone from human Glucocorticoid receptor (GR); Value ranges from 378-814 nM.
The target of test [13] is T1, Glucocorticoid receptor.
The target in test [14] is T1, Glucocorticoid receptor. This is another data set of the same source.

Structures are written as SMILES.

For orientation: IC50 means the concentration at which inhibition is half-maximal. As for `COc1cccc2c1-c1ccc(NS(C)(=O)=O)cc1C(c1cc(C)cc(C)c1)O2` (stereo unspecified), the half-maximal inhibitory concentration (IC50) was 2 nM in test [1], 78 nM in test [2], more than 10000 nM in test [3] and 1220 nM in test [4].
With `COc1cccc2c1-c1ccc(NS(C)(=O)=O)cc1C(c1cccc(C)c1)O2` (stereo unspecified), the IC50 is 1 nM in test [1]; 236 nM in test [5]; 21 nM in test [2]; more than 10000 nM in test [3]; 333 nM in test [4].
On to `COc1cccc2c1-c1ccc(NS(C)(=O)=O)cc1C(c1ccccn1)O2` (stereo unspecified), for which the IC50 in test [6] is 1430 nM. This counts as single-digit micromolar.
For the molecule `COc1cccc2c1-c1ccc(NS(C)(=O)=O)cc1C(C1CCCCC1)O2` (stereo unspecified), the half-inhibitory concentration (IC50) in [2] was 630 nM; in [7], 47 nM.
For the molecule `CCC(=O)Nc1ccc2c(c1)C(c1ccccc1)Oc1cccc(OC)c1-2` (stereo unspecified), the IC50 in test [8] is 160 nM; in [2] it was 124 nM.
With `COc1cccc(C2Oc3cccc(OC)c3-c3ccc(NS(C)(=O)=O)cc32)c1` (stereo unspecified), the concentration for half-maximal inhibition (IC50) in test [9] is 6 nM; in test [2] it was 122 nM.
For `COc1cccc2c1-c1ccc(NS(C)(=O)=O)cc1C(c1ccc(Cl)c(Cl)c1)O2` (stereo unspecified), the half-maximal inhibitory concentration (IC50) in [2] worked out at 378 nM; in test [10], 3 nM.
Turning to `CNc1cccc(C2Oc3cccc(OC)c3-c3ccc(NS(C)(=O)=O)cc32)c1` (stereo unspecified), the results for the IC50 in test [1] and in test [2] were 23 nM and 180 nM, respectively.
In the case of `CCCCCC1Oc2cccc(OC)c2-c2ccc(NS(C)(=O)=O)cc21` (stereo unspecified), in [1], the half-maximal inhibitory concentration (IC50) turned out to be 21 nM.
For the molecule `COc1cccc2c1-c1ccccc1C(c1ccccc1)O2` (stereo unspecified), the IC50 was 10000 nM in test [1] and 1910 nM in test [2].
`COc1cccc2c1-c1ccc(NS(C)(=O)=O)c(Br)c1C(c1ccccc1)O2` (stereo unspecified): the IC50 worked out at 10000 nM in [5]; 430 nM in [2]; 2280 nM in [11]; 519 nM in test [12]; 454 nM in [4].
In the case of `COc1cccc2c1-c1ccc(NS(C)(=O)=O)cc1C(c1ccc(Oc3ccccc3)cc1)O2` (stereo unspecified), the IC50 in [1] is 63 nM; in [2], 847 nM.
As for `COc1cccc2c1-c1ccc(NS(C)(=O)=O)cc1C(c1ccccc1)O2` (stereo unspecified), the IC50 in test [2] is 87 nM; in [7], 19 nM; in test [11] it was more than 10000 nM; in test [3], 6530 nM; in test [4], 22900 nM.
On to `CCS(=O)(=O)Nc1ccc2c(c1)C(c1ccccc1)Oc1cccc(OC)c1-2` (stereo unspecified), for which the half-inhibitory concentration (IC50) in [2] came out at 251 nM; in test [7], 62 nM.
Consider `COc1cccc2c1-c1ccc(NS(=O)(=O)c3ccccc3)cc1C(c1ccccc1)O2` (stereo unspecified), for which the IC50 was 137 nM in [2] and 146 nM in test [13].
In the case of `COc1cccc2c1-c1ccc(NS(C)(=O)=O)cc1C(c1ccsc1)O2` (stereo unspecified), the figures for the half-inhibitory concentration (IC50) in test [2] and in [14] were 43 nM and 11 nM, respectively.
